Data reported in ChEMBL document CHEMBL5532647, “Design, synthesis, ADME and biological evaluation of benzylpiperidine and benzylpiperazine derivatives as novel reversible monoacylglycerol lipase (MAGL) inhibitors” (Eur J Med Chem, 2024).
Converted amounts (≈) assume the structure as drawn. The source made the active and inactive calls. No cut-off for these calls is given here.

What was measured:
[1] = Thermodynamic aqueous solubility of the compound by LC-MS/MS analysis; assay type: physicochemical; conditions: read-out: Therm_solubility
Method in brief: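 Solid compound (1 mg) shaken overnight in 1 mL distilled water at room temperature. Suspension passed through a 0.45 μm nylon filter. Dissolved compound quantified in triplicate by UV/LC-MS or LC-MS/MS against a calibration curve of compound in methanol.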

[2] = Metabolic stability in human liver microsome in presence of NADPH-regenerating system by UV/LC-MS analysis; assay type: ADME; conditions: microsomes
Method in brief: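 Compound incubated 1 h at 37 °C with human liver microsomes (0.2 mg/mL) and an NADPH-regenerating system (NADPH 0.2 mM, NADP+ 1 mM, glucose-6-phosphate 4 mM, G6PDH 4 unit/mL, MgCl2 48 mM) in 25 mM phosphate buffer pH 7.4. Quenched with acetonitrile, then centrifuged. Parent and metabolites measured by UV/LC-MS. Percent unmetabolized obtained against reference solutions; three independent experiments.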

[3] = Permeability of the compound assessed as membrane retention rate by PAMPA method; assay type: ADME
Method in brief: (§1)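 Donor solution made from 1 mM DMSO stock diluted in 25 mM phosphate buffer pH 7.4 to 500 μM final. Filter coated with 1% (w/v) phosphatidylcholine in dodecane. Acceptor was 1:1 v/v DMSO/phosphate buffer. Sandwich incubated 5 h at room temperature. Compound in donor and acceptor wells quantified by UV/LC-MS.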

[4] = Apparent permeability of the compound by PAMPA method; assay type: ADME; method in brief: as §1
[5] = Stability in human plasma measured after 24 hrs by UV/LC-MS analysis; assay type: ADME, cell-free; conditions: read-out: Stability
Method in brief: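 Compound (2 mM) incubated at 37 °C in pooled human plasma (55.7 mg protein/mL) with HEPES 25 mM, NaCl 140 mM, pH 7.4. Samples taken at 0–24 h and precipitated with cold acetonitrile. After centrifugation, supernatant analysed by UV/LC-MS. Three independent experiments.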

Monoglyceride lipase = biological target: T1, Monoglyceride lipase (Homo sapiens, UniProt Q99685); assay: Inhibition of human recombinant MAGL using 4-nitrophenylacetate as substrate incubated for 30 mins by microplate reader analysis
T1 sequence (Q99685 whole entry): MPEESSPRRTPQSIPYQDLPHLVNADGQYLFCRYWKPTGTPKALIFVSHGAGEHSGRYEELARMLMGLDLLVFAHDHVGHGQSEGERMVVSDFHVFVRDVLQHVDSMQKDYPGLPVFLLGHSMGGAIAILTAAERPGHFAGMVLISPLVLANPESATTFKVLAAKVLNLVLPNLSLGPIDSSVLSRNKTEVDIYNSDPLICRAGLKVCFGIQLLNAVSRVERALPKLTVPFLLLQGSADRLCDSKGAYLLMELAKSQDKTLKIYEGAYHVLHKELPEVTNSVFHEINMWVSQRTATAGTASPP

[6] = biological target: T2, Monoglyceride lipase (Mus musculus) (UniProt O35678); assay: Displacement of TAMRA-FP from mouse brain MAGL at 1 uM incubated with compound for 5 mins followed by ABPP assay; assay type: tissue-based
T2 sequence (whole entry): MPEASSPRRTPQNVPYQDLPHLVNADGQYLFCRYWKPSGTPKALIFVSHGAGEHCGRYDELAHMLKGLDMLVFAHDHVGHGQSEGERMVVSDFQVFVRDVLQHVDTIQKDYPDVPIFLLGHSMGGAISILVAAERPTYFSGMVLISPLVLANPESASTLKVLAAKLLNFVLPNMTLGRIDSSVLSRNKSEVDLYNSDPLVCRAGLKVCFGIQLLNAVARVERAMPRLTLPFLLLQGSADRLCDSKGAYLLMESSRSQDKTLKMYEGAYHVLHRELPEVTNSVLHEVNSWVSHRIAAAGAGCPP

[7] = biological target: T3, Monoacylglycerol lipase ABHD6 (Mus musculus) (UniProt Q8R2Y0); assay: Displacement of TAMRA-FP from mouse brain ABHD6 at 10 uM incubated with compound for 5 mins followed by ABPP assay; assay type: tissue-based
T3 sequence (whole entry): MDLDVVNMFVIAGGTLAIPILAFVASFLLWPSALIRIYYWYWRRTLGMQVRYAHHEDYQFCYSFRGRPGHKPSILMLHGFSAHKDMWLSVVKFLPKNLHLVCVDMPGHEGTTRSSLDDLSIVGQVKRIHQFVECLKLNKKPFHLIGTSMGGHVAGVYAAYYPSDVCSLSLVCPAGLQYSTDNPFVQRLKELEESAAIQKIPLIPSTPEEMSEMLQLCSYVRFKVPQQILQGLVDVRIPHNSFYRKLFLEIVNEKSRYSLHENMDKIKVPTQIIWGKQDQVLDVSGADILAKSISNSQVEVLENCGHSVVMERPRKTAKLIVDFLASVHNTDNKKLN
Method in brief: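 Mouse brain membranes (2 mg/mL final, in PBS) preincubated 25 min at 25 °C with test compound (10 μM final) or DMSO vehicle. Controls: JZL-184, URB597 4 μM, WWL70 10 μM, THL, MAFP 5 μM. TAMRA-FP 125 nM final added for 5 min at 25 °C. Reaction stopped with Laemmli buffer, 3 min at 25 °C then 10 min at 90 °C. Separation by 10% SDS-PAGE, fluorescence scanning, three independent experiments.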

O=C(c1ccc(Sc2cccc(C(F)(F)F)c2)cc1)C1CCN(C(=O)c2cc(O)ccc2F)CC1
solubility thermodynamic [1]: 0.129 ng/mL (≈ 0.256 nM) | Stability [2]: 90.71% | R% [3]: 47% | Papp [4]: 1.83 ×10⁻⁶ cm/s | remaining at 24 h [5]: > 99%

COc1ccc(CC2CCN(C(=O)c3cccc(O)c3)CC2)cc1Sc1cc(C(F)(F)F)ccn1
IC50 (Monoglyceride lipase): 14.4 nM

O=C(c1cccc(O)c1)N1CCC(Cc2cc(Sc3cc(C(F)(F)F)ccn3)ccc2F)CC1
IC50 (Monoglyceride lipase): 22.5 nM

O=C(c1cccc(O)c1)N1CCC(Cc2cccc(Sc3ccc(C(F)(F)F)cn3)c2)CC1
IC50 (Monoglyceride lipase): 40.4 nM

O=C(c1cccc(O)c1)N1CCC(Cc2cccc(Sc3cccc(C(F)(F)F)n3)c2)CC1
IC50 (Monoglyceride lipase): 13.2 nM

O=C(c1cccc(O)c1)N1CCC(Cc2cc(Sc3cc(C(F)(F)F)ccn3)ccc2O)CC1
IC50 (Monoglyceride lipase): 20.8 nM

O=C(Oc1ccc([N+](=O)[O-])cc1)N1CCC(C(O)(c2ccc3c(c2)OCO3)c2ccc3c(c2)OCO3)CC1
Activity [6]: Active

O=C(c1cccc(O)c1)N1CCC(Cc2cccc(Sc3ncccc3C(F)(F)F)c2)CC1
IC50 (Monoglyceride lipase): 7.1 nM

O=C(c1cc(O)ccc1Sc1ccccc1)N1CCC(Cc2cccc(Sc3cc(C(F)(F)F)ccn3)c2)CC1
IC50 (Monoglyceride lipase): 32.3 nM

O=C(c1ccc(Sc2ccccc2)c(O)c1)N1CCC(Cc2cccc(Sc3cc(C(F)(F)F)ccn3)c2)CC1
IC50 (Monoglyceride lipase): 242 nM

O=C(c1cc(O)cc(Sc2ccccc2)c1)N1CCC(Cc2cccc(Sc3cc(C(F)(F)F)ccn3)c2)CC1
IC50 (Monoglyceride lipase): 44.8 nM

O=C(c1cccc(O)c1)N1CCC(Cc2ccc(O)c(Sc3cc(C(F)(F)F)ccn3)c2)CC1
IC50 (Monoglyceride lipase): 61.2 nM

COc1ccc(Sc2cc(C(F)(F)F)ccn2)cc1CC1CCN(C(=O)c2cccc(O)c2)CC1
IC50 (Monoglyceride lipase): 49.1 nM

O=C(Nc1ccc(O)cc1C(=O)N1CCC(Cc2cccc(Sc3cc(C(F)(F)F)ccn3)c2)CC1)c1ccccc1
IC50 (Monoglyceride lipase): 112 nM

O=C(Nc1cc(O)cc(C(=O)N2CCC(Cc3cccc(Sc4cc(C(F)(F)F)ccn4)c3)CC2)c1)c1ccccc1
IC50 (Monoglyceride lipase): 149 nM

CN(Cc1cccc(-c2ccncc2)c1)C(=O)Oc1ccc(-c2ccc(C(N)=O)cc2)cc1
Activity [7]: Active

O=C(Nc1ccc(C(=O)N2CCC(Cc3cccc(Sc4cc(C(F)(F)F)ccn4)c3)CC2)cc1O)c1ccccc1
IC50 (Monoglyceride lipase): > 1000 nM
